Common to all, as to assay type: functional, cell-based
Assay [1] concerns the target Insulin receptor (Homo sapiens) (UniProt P06213). Briefly: Increase in insulin-induced IRbeta phosphorylation in HepG2 cells after 60 mins at 20 nM. The gist of the method:
(§1)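 Time course in subconfluent HepG2 cells. Preincubation with 20 nM prodrug for various periods (5, 20, 60 min), then 5 min with or without 100 nM insulin. Lysates resolved by SDS-PAGE, transferred to nitrocellulose and probed for phospho-IRβ and phospho-ERK1/2. Result expressed as increase in insulin-induced phosphorylation.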

For assay [2] the target is unchanged. As to the kind of experiment: Increase in insulin-induced IRbeta phosphorylation in HepG2 cells after 20 mins at 20 nM. The gist of the method: as §1
Assay [3] has the same target. As to the kind of experiment: Increase in insulin-induced IRbeta phosphorylation in HepG2 cells after 2 hrs at 20 nM.
Assay [4] shares this target. As to the kind of experiment: Increase in insulin-induced ERK phosphorylation in HepG2 cells after 20 mins at 20 nM.
Assay [5] shares this target. Briefly: Increase in insulin-induced IRbeta phosphorylation in HepG2 cells after 5 mins at 20 nM. The gist of the method: as §1
Assay [6] has the same target. Briefly: Increase in insulin-induced IRbeta phosphorylation in human HepG2 cells after 1 hr at 20 nM. The method, boiled down: (§2)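 HepG2 (MEM, 2 mM L-glutamine, 1 mM pyruvate, 10% FBS, 5% CO2) grown to 60-80% confluence, serum-starved 5 h, exposed 1 h to prodrug (0, 5, 20, 100 nM), then 100 nM insulin or none for 5 min. Lysates run on SDS-PAGE, blotted with anti-phospho-IRβ (pY1162/1163) and anti-phospho-ERK1/2, β-actin loading control; bands quantified densitometrically as fold over insulin-only.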

Assay [7] shares this target. Briefly: Increase in insulin-induced ERK phosphorylation in human HepG2 cells after 1 hr at 20 nM. The gist of the method:
as §2

For assay [8] the target is unchanged. Briefly: Increase in insulin-induced ERK phosphorylation in human HepG2 cells after 1 hr at 100 nM. The method, boiled down:
as §2

The target is the same in assay [9]. Briefly: Increase in insulin-induced ERK phosphorylation in HepG2 cells after 60 mins at 20 nM. The method, boiled down:
as §1

Assay [10] has the same target. Briefly: Increase in insulin-induced IRbeta phosphorylation in human HepG2 cells after 1 hr at 100 nM. The method, boiled down:
as §2

The structures appear in SMILES notation.

Chain of Insulin receptor (Homo sapiens) (P06213 28-758 limits assumed): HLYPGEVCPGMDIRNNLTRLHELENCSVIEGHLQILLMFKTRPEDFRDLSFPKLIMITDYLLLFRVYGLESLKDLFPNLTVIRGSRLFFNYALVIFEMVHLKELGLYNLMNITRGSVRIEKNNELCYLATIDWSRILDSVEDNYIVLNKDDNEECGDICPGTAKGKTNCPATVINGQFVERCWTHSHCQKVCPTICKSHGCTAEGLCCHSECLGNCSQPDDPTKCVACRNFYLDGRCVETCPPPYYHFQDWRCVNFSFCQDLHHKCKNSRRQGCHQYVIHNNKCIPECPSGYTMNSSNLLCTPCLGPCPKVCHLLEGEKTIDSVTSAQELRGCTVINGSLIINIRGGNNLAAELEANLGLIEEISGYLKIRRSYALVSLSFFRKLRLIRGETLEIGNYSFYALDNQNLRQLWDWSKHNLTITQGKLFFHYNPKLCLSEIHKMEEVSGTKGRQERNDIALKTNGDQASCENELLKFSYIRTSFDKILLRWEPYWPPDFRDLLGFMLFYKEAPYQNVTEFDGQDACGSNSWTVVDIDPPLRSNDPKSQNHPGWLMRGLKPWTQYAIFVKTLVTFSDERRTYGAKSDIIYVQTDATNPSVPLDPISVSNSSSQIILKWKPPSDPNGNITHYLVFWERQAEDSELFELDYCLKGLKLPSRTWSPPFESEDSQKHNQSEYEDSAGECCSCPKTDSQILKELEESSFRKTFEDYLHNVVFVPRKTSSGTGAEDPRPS
Chain of Insulin receptor (Homo sapiens) (P06213 763-1382 limits assumed): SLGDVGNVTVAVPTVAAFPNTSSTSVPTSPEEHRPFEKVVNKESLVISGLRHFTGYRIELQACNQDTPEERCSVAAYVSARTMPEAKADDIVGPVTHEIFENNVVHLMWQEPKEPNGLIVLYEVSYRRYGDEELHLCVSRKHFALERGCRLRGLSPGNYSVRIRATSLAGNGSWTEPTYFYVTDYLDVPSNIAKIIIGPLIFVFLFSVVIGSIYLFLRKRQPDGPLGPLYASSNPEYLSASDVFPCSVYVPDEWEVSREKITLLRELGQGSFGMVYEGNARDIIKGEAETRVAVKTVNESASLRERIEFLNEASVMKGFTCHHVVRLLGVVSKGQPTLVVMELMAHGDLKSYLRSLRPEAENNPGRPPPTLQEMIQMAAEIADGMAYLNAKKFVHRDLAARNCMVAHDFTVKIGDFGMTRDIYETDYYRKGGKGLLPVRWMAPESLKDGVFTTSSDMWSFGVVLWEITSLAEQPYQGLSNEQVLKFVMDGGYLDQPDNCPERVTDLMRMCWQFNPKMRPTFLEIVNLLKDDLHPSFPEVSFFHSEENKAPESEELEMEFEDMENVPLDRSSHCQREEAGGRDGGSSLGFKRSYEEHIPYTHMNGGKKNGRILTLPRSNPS

Turning to `CN(CCCCCl)P(=O)(OCc1ccc([N+](=O)[O-])o1)C(F)(F)c1ccc(CC(=O)N[C@@H](CC(=O)O)C(=O)N[C@@H](Cc2ccc(C(F)(F)P(=O)(OCc3ccc([N+](=O)[O-])o3)N(C)CCCCCl)cc2)C(N)=O)cc1` (stereo not given in full), the Activity in [1] was 2; in assay [2] it was 1.7; in assay [3], 2.1; in [4], 25%; in [5] it was 35%; in [6] it was 1.9. In addition, the Activity in assay [7] was 1.3; in assay [8], 1.6; in [9], 50%; in assay [10], 2.1.

The record behind these values is ChEMBL document CHEMBL1141375, “Synthesis and cell-based activity of a potent and selective protein tyrosine phosphatase 1B inhibitor prodrug” (J Med Chem, 2007).
